Sampled rows, rich in hits. Any-hit rate of the full collection: about 2.2%.
GSTO1 inh = GSTO1 inhibition, counter-screen for RBBP9 inhibitors; P78417; inhibition, % at 5.96 µM; recombinant GSTO1, activity-based probe fluorescence polarization; 300,000 tested, 1.1% active;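 active = inhibition above the campaign mean inhibition plus 3 SD, cut at about 35% in these data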;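 also: 0% = GSTO1-1 with DMSO and 100% = wells lacking GSTO1-1 enzyme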
Target sequence (P78417 whole entry, looked up): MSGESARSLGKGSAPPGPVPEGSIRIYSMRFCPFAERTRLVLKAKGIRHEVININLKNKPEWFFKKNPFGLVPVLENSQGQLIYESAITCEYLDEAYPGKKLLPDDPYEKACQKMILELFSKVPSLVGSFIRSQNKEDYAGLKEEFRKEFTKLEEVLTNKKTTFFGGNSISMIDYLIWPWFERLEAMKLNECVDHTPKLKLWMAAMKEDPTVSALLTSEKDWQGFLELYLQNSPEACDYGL
UBC13 inh = inhibitors of human UBC13 polyubiquitin chain formation; TR-FRET; P61088; inhibition, % at 20 µM; AID 485273; 330,000 tested, 0.47% active; in the data active = inhibition above about 45%, passing the limit was not always enough
Target sequence (P61088 whole entry, looked up): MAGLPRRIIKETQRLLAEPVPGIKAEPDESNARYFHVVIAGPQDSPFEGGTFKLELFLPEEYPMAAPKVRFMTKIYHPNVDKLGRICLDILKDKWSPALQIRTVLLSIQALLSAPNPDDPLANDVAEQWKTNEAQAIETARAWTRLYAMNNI
UBC9 SUMO inh = inhibitors of human SUMOylation (UBC9); inhibition, % at 35 µM; 290,000 tested, 0.36% active; HTRF SUMOylation assay, SAE1/SAE2 + UBC9, in vitro; in the data active = inhibition above about 50%, passing the limit was not always enough
Target sequence (P63279 whole entry, looked up): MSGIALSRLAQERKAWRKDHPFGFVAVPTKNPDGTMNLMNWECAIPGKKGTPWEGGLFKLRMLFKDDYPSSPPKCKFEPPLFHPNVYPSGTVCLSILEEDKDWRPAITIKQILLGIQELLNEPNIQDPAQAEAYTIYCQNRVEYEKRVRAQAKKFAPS
PAD4 FP inh = PAD4 (human) enzyme inhibition. Q9UM07. recombinant PAD4, RCA probe fluorescence polarization. inhibition, % at 6.36 µM. 330,000 tested, 0.41% active. AID 485272;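 active = percent inhibition above a cutoff equal to the mean of all tested compounds plus 3 SD, cut at about 15% in these data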;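 also: 0% = PAD4 with RCA probe and DMSO and 100% = probe without PAD4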
Rin1 Abl inh = human Rin1-Abl interaction inhibition | P00519+Q13671 | TR-FRET Rin1/Abl binding, biochemical | inhibition, % at 7.35 µM | 360,000 tested, 0.4% active; in the data active = inhibition above about 5%, passing the limit was not always enough
Apaf1 inhib = inhibitors of human Apaf-1 apoptosome; O14727; reconstituted apoptosome caspase-3 activity, DEVD-Rh110 fluorescence; inhibition, % at 20 µM; 330,000 tested, 0.71% active; AID 489030; active = inhibition of at least 40% at 20 µM;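 also: plate controls were DMSO wells for no effect and DEVD-CHO caspase inhibitor wells for full effect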
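detection = Rh110 fluorescence intensity | test system = biochemical Apaf-1 apoptosome reconstitution | also added = cytochrome c and DEVD-Rh110 substrate | schedule = 30 min plus 50 min, RT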
GSTO1 inh conf = GSTO1 (human) inhibition, confirmation. shares compounds with GSTO1 inh. recombinant GSTO1, probe fluorescence polarization. inhibition, % at 5.96 µM. 2,400 tested, 54% active. AID 2176;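 active = inhibition above the primary screen's cutoff, its mean inhibition plus 3 SD, cut at about 35% in these data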;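 also: loss of polarization as inhibitors block binding of rhodamine sulfonate ester activity probe; 0% = GSTO1 with DMSO and 100% = wells lacking GSTO1 enzyme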
PAD4 FP conf = PAD4 (human) inhibition, confirmed; shares compounds with PAD4 FP inh; recombinant PAD4, RCA probe fluorescence polarization; inhibition, % at 6.36 µM; 1,200 tested, 28% active; AID 488796;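 active = mean inhibition across replicates above the hit cutoff set by the earlier primary screen, cut at about 15% in these data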;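 also: inhibitors block active-site labeling by the probe so polarization falls; 0% = PAD4 with probe and DMSO and 100% = probe without PAD4 enzyme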
Casp3 counter = caspase-3 inhibition (UBC13 counter-screen). shares compounds with UBC13 inh. Recombinant caspase-3, Caspase-Glo 3/7 luminescence, 60 min. inhibition, % at 20 µM. 1,400 tested, 4% active. AID 488856;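 active = mean inhibition across replicates above about 26%, limit read from the data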;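 also: plate controls were DMSO with caspase-3 for no effect and DMSO wells lacking enzyme for full effect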
UBC13 conf = human UBC13 polyubiquitin inhibition, confirmed; UBC13 polyubiquitination, TR-FRET, biochemical; 1,400 tested, 68% active; inhibition, % at 10 µM; shares compounds with UBC13 inh; in the data active = inhibition above about 45%
Apaf-1 inh conf2 = Apaf-1 inhibition, single-dose confirmed. reconstituted apoptosome, caspase-3 DEVD-Rh110 fluorescence. shares compounds with Apaf1 inhib. inhibition, % at 20 µM. 1,800 tested, 25% active;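 active = mean inhibition of at least 40% at 20 µM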;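 also: plate controls were DMSO wells for no effect and DEVD-CHO caspase inhibitor control wells for full effect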
Rh110 interf inh = counter-screen for Apaf-1 inhibitors: fluorescence interference. shares compounds with Apaf1 inhib. Rh110 fluorescence interference, quenched caspase reaction. activation (fluorescence interference), % at 20 µM. 1,800 tested, under 10 active. AID 504615;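 active = signal rise of 40% or more at 20 µM, treated as a fluorescence artifact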
Fluor interf inh = Apaf-1 inhibitor counter-screen fluorescence artifact; AID 588538; shares compounds with Apaf1 inhib; 460 tested, under 10 active; IC50, µM; fluorescence interference counterscreen, Apaf-1 assay format; call rule not given here
* marks the source's active call; other numbers are inactive results.

Screening O=C1C(=Cc2ccco2)C(=O)c2ccccc21 returned GSTO1 inh 37.9*, UBC13 inh -40.7, UBC9 SUMO inh 32.3, PAD4 FP inh -2.1, Rin1 Abl inh 2.1, Apaf1 inhib 44.4*, GSTO1 inh conf 26.6, Apaf-1 inh conf2 10.4 and Rh110 interf inh 2.1.
O=[N+]([O-])c1ccc(-c2csc(N/N=C/c3cccnc3)n2)cc1 was read as GSTO1 inh 1.2, UBC13 inh -23.3, UBC9 SUMO inh 31.6, PAD4 FP inh 4.7, Rin1 Abl inh -1.3 and Apaf1 inhib -15.4.
Screening O=C(NCc1ccccc1)c1ccc(Br)cc1Br returned GSTO1 inh 5.9, UBC13 inh 4.8, UBC9 SUMO inh 13.3, PAD4 FP inh -5.1, Rin1 Abl inh -4.0 and Apaf1 inhib 5.2.
`OC(c1ccc(Cl)c(F)c1)c1ncc(-c2ccc(F)cc2)[nH]1` (centres undefined) gave Rin1 Abl inh 2.1.
`CC1(C)N([O-])c2cc([N+](=O)[O-])ccc2[N+]1=O` gave GSTO1 inh 81.9*, UBC13 inh -63.9, UBC9 SUMO inh 24.6, PAD4 FP inh 30.1*, Apaf1 inhib 66.4*, GSTO1 inh conf 42.0*, PAD4 FP conf 15.1*, Apaf-1 inh conf2 69.6*, Rh110 interf inh 2.9 and Fluor interf inh >100.
Screening Cn1c(-c2ccccc2)cc(=NNS(C)(=O)=O)c2cc(S(=O)(=O)O)ccc21 returned Rin1 Abl inh 0.4.
COc1ccc(CCn2c(N)c(C(=O)NCc3ccco3)c3nc4ccccc4nc32)cc1OC was read as GSTO1 inh 51.7*, UBC13 inh -54.7, UBC9 SUMO inh 99.5, PAD4 FP inh -15.8, Rin1 Abl inh 3.6, Apaf1 inhib 62.8*, GSTO1 inh conf 0.4, Apaf-1 inh conf2 15.5 and Rh110 interf inh 2.8.
For COc1ccc(C(=O)Nn2c(SCC(=O)NC3CCCC3)nc3ccccc3c2=O)cc1 the results were GSTO1 inh 1.7, UBC13 inh 43.7, UBC9 SUMO inh 5.1, PAD4 FP inh -4.1, Rin1 Abl inh -1.0 and Apaf1 inhib 7.9.
`N#CC(c1nc2ccccc2nc1N1CCCC1)S(=O)(=O)c1ccccc1` (centres undefined) gave GSTO1 inh 53.2*, UBC13 inh -26.3, UBC9 SUMO inh 99.2, PAD4 FP inh -7.7, Rin1 Abl inh 3.1, Apaf1 inhib 63.8*, GSTO1 inh conf 56.2*, Apaf-1 inh conf2 13.3 and Rh110 interf inh 2.7.
CC(C)CCn1c(N)c(S(=O)(=O)c2cccs2)c2nc3ccccc3nc21 was read as GSTO1 inh 57.2*, UBC13 inh -14.6, UBC9 SUMO inh -10.1, PAD4 FP inh 63.0*, Rin1 Abl inh 1.8, Apaf1 inhib 51.2*, GSTO1 inh conf -6.7, PAD4 FP conf -9.4, Apaf-1 inh conf2 28.4 and Rh110 interf inh 1.6.
For CCN(CC)c1ncnc2c1ncn2[C@H]1CN(Cc2ccc(Cl)cc2)C[C@@H](CO)O1 the results were Rin1 Abl inh 2.6.
Screening CCc1ccc(S(=O)(=O)/N=C2\C=C(Nc3cccc(C(=O)O)c3)C(=O)c3ccccc32)cc1 returned GSTO1 inh 98.2*, UBC13 inh -124.7, UBC9 SUMO inh inconclusive, PAD4 FP inh 71.1*, Rin1 Abl inh -0.2, Apaf1 inhib 90.7*, GSTO1 inh conf 91.6*, PAD4 FP conf 65.8*, Apaf-1 inh conf2 89.6*, Rh110 interf inh 9.7 and Fluor interf inh >100.
For C[C@H](NC(=O)c1cc2c(cn1)[nH]c1ccccc12)C(=O)O the results were UBC13 inh 5.7, UBC9 SUMO inh 7.4, Rin1 Abl inh 0.5 and Apaf1 inhib 5.3.
For Cc1ccc(NC2=C/C(=N\S(=O)(=O)c3cccs3)c3ccccc3C2=O)c(C)c1 the results were GSTO1 inh 81.3*, UBC13 inh -87.7, UBC9 SUMO inh 18.5, PAD4 FP inh 65.2*, Rin1 Abl inh 1.9, Apaf1 inhib 95.0*, GSTO1 inh conf 89.4*, PAD4 FP conf 56.2*, Apaf-1 inh conf2 94.8*, Rh110 interf inh -1.0 and Fluor interf inh >100.
Screening CCc1ccc(S(=O)(=O)/N=C2\C=C(Nc3ccc(O)cc3)C(=O)c3ccccc32)cc1 returned GSTO1 inh 87.0*, UBC13 inh -136.1, UBC9 SUMO inh -3.9, PAD4 FP inh 51.8*, Rin1 Abl inh -2.1, Apaf1 inhib 95.1*, GSTO1 inh conf 87.1*, PAD4 FP conf 49.7*, Apaf-1 inh conf2 95.9*, Rh110 interf inh 5.5 and Fluor interf inh >100.
Screening COc1ccc(C(=O)N/N=C/c2ccc(OC)c(COc3ccccc3)c2)cc1 returned GSTO1 inh -6.8, UBC13 inh -2.3, UBC9 SUMO inh -10.6, PAD4 FP inh 1.2, Rin1 Abl inh -0.7 and Apaf1 inhib 15.1.
`O=C1c2ccccc2C(=O)N1CC(=O)N1c2ccccc2CCc2ccccc21` gave GSTO1 inh 6.2, UBC13 inh 2.1, UBC9 SUMO inh 21.0, PAD4 FP inh 2.0, Rin1 Abl inh -1.0 and Apaf1 inhib -8.1.
Screening COc1ccc(-c2oc3c(CC=C(C)C)c(O[C@@H]4O[C@H](CO)[C@@H](O)[C@H](O)[C@H]4O)cc(O)c3c(=O)c2O[C@@H]2O[C@@H](C)[C@H](O)[C@@H](O)[C@H]2O)cc1 returned GSTO1 inh -0.8, UBC13 inh 19.3, UBC9 SUMO inh 14.8, PAD4 FP inh -3.6 and Apaf1 inhib -3.9.
`Cc1ccc(C)c(S(=O)(=O)C(C#N)c2nc3ccccc3nc2N2CCCC2)c1` (centres undefined) gave GSTO1 inh 66.0*, UBC13 inh -36.5, UBC9 SUMO inh 99.3, PAD4 FP inh 1.1, Rin1 Abl inh -7.7, Apaf1 inhib 87.4*, GSTO1 inh conf 31.0, Apaf-1 inh conf2 11.7 and Rh110 interf inh 0.5.
For Cc1ccccc1OCC(=O)OCC(=O)NCc1ccccc1Cl the results were UBC13 inh -3.4, PAD4 FP inh 8.7, Rin1 Abl inh 4.0 and Apaf1 inhib 14.3.

Screening results (PubChem BioAssay)
